Shown are actives, neighbours in structure and some others; about 5.8% of the full set was active somewhere.
Pf Dd2 growth = inhibitors of Plasmodium falciparum Dd2 growth; 94,000 compounds, 2.3% hits; activity change, % at 10 µM; P. falciparum Dd2 growth, SYBR Green, 72 h; hits give low values; in the data active = activity change below about -80%; inconclusive = no clear call, values can overlap the other calls
T cruzi growth-1 = blocks T. cruzi growth in NIH3T3 culture; AID 624255; 77,000 compounds, 5.9% hits; T. cruzi beta-gal in NIH3T3, GalScreen luminescence, 90 h; inhibition, % at 8.34 µM;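 active = mean inhibition above about 93%, with at least 55% of replicates each passing it, limit read from the data, passing the limit was not always enough; inconclusive = only one of those two conditions holds; inactive = neither condition holds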
KDM4C inh = inhibitors of human demethylase GASC-1 KDM4C. 96,000 compounds, 0.15% hits. GST-KDM4C 2-372, H3K9me3 peptide, LANCE TR-FRET. inhibition, % at 12.5 µM. Q9H3R0;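 active = mean replicate inhibition above about 25%, with at least 55% of replicates also reaching it, limit read from the data, passing the limit was not always enough; inconclusive = only one of those two conditions met; inactive = neither condition met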
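Material: N-terminal GST-fused human GASC-1 (KDM4C) fragment, residues 2-372. Input: 10 nM enzyme. Incubation: enzyme reaction 30 min, then detection 60 min, both room temperature. Doses: one test concentration per compound. Read-out basis: inhibition from TR-FRET ratio decrease. Detection: LANCE TR-FRET, excitation 340 nm, emissions 618 and 671 nm.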
IDH1 R132H inh = inhibitors of human IDH1 R132H; IDH1 R132H reductase, diaphorase/resazurin fluorescence, 60 min; 70,000 compounds, 0.18% hits; AID 624101; inhibition, % at 10 µM; O75874; in the data active = inhibition above about 34%; inconclusive = no clear call, values can overlap the other calls; inactive = below about 11%;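 note: 0% = DMSO and 100% = no enzyme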
Target sequence (O75874 whole entry R132H): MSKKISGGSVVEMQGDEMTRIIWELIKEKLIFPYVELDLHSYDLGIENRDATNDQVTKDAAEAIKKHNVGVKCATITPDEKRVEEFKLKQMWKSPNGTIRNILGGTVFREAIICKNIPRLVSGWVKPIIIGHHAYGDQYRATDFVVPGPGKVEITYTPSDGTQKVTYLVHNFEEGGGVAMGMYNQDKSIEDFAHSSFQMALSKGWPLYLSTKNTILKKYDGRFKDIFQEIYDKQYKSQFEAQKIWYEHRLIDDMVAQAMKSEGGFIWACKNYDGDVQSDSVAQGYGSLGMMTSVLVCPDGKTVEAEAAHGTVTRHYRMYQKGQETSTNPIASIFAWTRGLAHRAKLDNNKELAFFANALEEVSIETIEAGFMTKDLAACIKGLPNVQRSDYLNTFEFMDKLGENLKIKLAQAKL
T cruzi growth-2 = inhibitors of T. cruzi proliferation; shares compounds with T cruzi growth-1; T. cruzi beta-gal in NIH3T3, GalScreen luminescence, 90 h; inhibition, % at 8.35 µM; 5,600 compounds, 72% hits;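 active = mean replicate inhibition above about 95% and at least 55% of replicates individually reaching it, limit read from the data; inconclusive = only one of the two criteria is met; inactive = neither criterion is met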
T cruzi growth-3 = inhibitors of T. cruzi proliferation | shares compounds with T cruzi growth-1 | T. cruzi beta-gal in NIH3T3, GalScreen luminescence, 90 h | inhibition, % at 2.09 µM | 5,600 compounds, 21% hits | AID 651740;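 active = mean inhibition above about 95%, with at least 55% of replicates also reaching it, limit read from the data; inconclusive = meets just one of the two conditions; inactive = meets neither condition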;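 note: plate controls were neutral control median for no effect and positive control median for full effect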
NIH3T3 tox = kills mouse NIH/3T3 fibroblasts. shares compounds with T cruzi growth-1. NIH/3T3 viability, CellTiter-Glo ATP luminescence, 90 h. cytotoxicity (signal decrease), % at 8.35 µM. 5,600 compounds, 14% hits;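 active = mean signal decrease across replicates above about 35% based on untreated-well scatter, with enough replicates individually passing, limit read from the data; inconclusive = no rule stated though some were filed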;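 note: 0% = median of neutral control wells and 100% = median of positive control wells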
3T3 cytotox 2 = cytotoxicity in mouse NIH/3T3 fibroblasts; 5,600 compounds, 56% hits; shares compounds with T cruzi growth-1; AID 651744; inhibition, % at 24.9 µM; NIH/3T3 viability, CellTiter-Glo ATP luminescence, 90 h;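 active = mean loss of cell viability signal at or above a set limit, and enough replicates individually reaching it; inconclusive = meets only the mean limit or only the replicate share; inactive = meets neither condition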;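 note: 0% = median of neutral control wells and 100% = median of positive control wells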
* hit, by the source's call; ? = inconclusive; . = not tested or not shown.

SMILES | Pf Dd2 growth | T cruzi growth-1 | KDM4C inh | IDH1 R132H inh | T cruzi growth-2 | T cruzi growth-3 | NIH3T3 tox | 3T3 cytotox 2
C/C=C/c1cnc2c(c1)C(=O)N([C@@H](C)CO)C[C@@H](C)[C@@H](CN(C)Cc1ccccc1F)O2 | 7 | . | -4 | 0 | . | . | . | .
C[C@H](CO)N1C[C@H](C)[C@@H](CN(C)C)Oc2cc(C#Cc3ccccn3)ccc2S1(=O)=O | 24 | . | -1 | -1 | . | . | . | .
CC(C)C#Cc1ccc([C@@H]2[C@H]3CN(S(=O)(=O)Cc4ccccc4)CCCCN3[C@H]2CO)cc1 | -24 | 101* | 0 | . | 98* | 89 | 18 | 106*
C[C@H](CO)N1C[C@H](C)[C@@H](CN(C)S(=O)(=O)c2ccc(F)cc2)OCCCC[C@H](C)Oc2ccc(NC(=O)Nc3ccc4c(c3)OCO4)cc2C1=O | -40 | 100* | 17 | 4 | 110* | 62 | -23 | 4
Cc1ccc(-n2ncc(C(=O)NCc3ccccn3)c2NC(=O)c2ccco2)cc1C | . | . | . | 0 | . | . | . | .
C[C@H]1CN([C@@H](C)CO)C(=O)c2c(c3ccccc3n2C)-c2ccccc2CO[C@@H]1CN(C)Cc1cccc(F)c1 | -75 | . | -7 | . | . | . | . | .
CCCC#Cc1ccc2c(c1)O[C@@H](CN(C)S(=O)(=O)c1cccc(F)c1)[C@H](C)CN([C@H](C)CO)S2(=O)=O | -22 | 123* | -2 | 0 | 106* | 84 | 51* | 96*
C[C@@H]1CCCCO[C@@H](CN(C)C(=O)Nc2ccc(C(F)(F)F)cc2)[C@@H](C)CN([C@H](C)CO)C(=O)c2cc(NC(=O)Nc3ccc4c(c3)OCO4)ccc2O1 | -61 | . | -1 | 2 | . | . | . | .
C[C@H](CO)N1C[C@H](C)[C@H](CN(C)S(=O)(=O)c2ccccc2F)Oc2ncc(C#Cc3ccccc3F)cc2C1=O | -34 | ? | -3 | 0 | 106* | 69 | 26 | 58*
C[C@@H]1CCCCO[C@@H](CN(C)Cc2ccc(Cl)c(Cl)c2)[C@@H](C)CN([C@H](C)CO)C(=O)c2cc(NC(=O)CCC(F)(F)F)ccc2O1 | -20 | ? | . | . | 108* | 82 | -5 | -18
O=C(Nc1nccs1)[C@H]1[C@H](CO)[C@H]2Cn3c(ccc(-c4cccnc4)c3=O)[C@H]2N1CC1CCCC1 | -9 | ? | 4 | . | 20 | -3 | 11 | 54*
COc1ccc(NC(=O)CN(c2cc(Cl)cc(Cl)c2)S(C)(=O)=O)cc1Cl | . | . | . | -1 | . | . | . | .
CCn1c(SCC(=O)c2ccc(OC)cc2)nnc1-c1ccccc1Cl | . | . | . | 0 | . | . | . | .
O=C(NCc1ccccn1)c1ccccc1O | . | . | . | 1 | . | . | . | .
Cc1ccc(S(=O)(=O)N(C)C[C@@H]2OCCCC[C@H](C)Oc3ccc(NS(=O)(=O)c4cccs4)cc3C(=O)N([C@H](C)CO)C[C@H]2C)cc1 | -55 | 118* | 1 | -3 | 105* | 39 | 8 | -2
C[C@H](CO)N1C[C@H](C)[C@H](CN(C)Cc2ccc(Oc3ccccc3)cc2)Oc2ccc(NC(=O)Nc3ccc(F)cc3)cc2C1=O | -13 | 109* | -3 | . | 98* | 62 | 24 | 104*
C[C@H](CO)N1C[C@H](C)[C@H](CN(C)Cc2ccc(C(F)(F)F)cc2)Oc2ccc(NC(=O)Nc3cccc4ccccc34)cc2C1=O | 8 | 49 | 8 | -2 | . | . | . | .
C[C@@H]1CN([C@H](C)CO)S(=O)(=O)c2ccc(-c3ccncc3)cc2O[C@H]1CN(C)C(=O)C1CCC1 | -2 | 103* | 1 | . | 89 | 29 | 18 | 42*
COc1ccc2c3c([nH]c2c1)[C@@H](CO)N(S(=O)(=O)c1cn(C)cn1)CC31CCN(CC2CCCC2)CC1 | -41 | . | -1 | . | . | . | . | .
C[C@@H]1CCCCO[C@H](CN(C)CC2CCCCC2)[C@H](C)CN([C@H](C)CO)C(=O)c2cc(NC(=O)Nc3ccc(C(F)(F)F)cc3)ccc2O1 | -78 | ? | . | -2 | 2 | -1 | -4 | -2
Cc1ccccc1S(=O)(=O)N1CCCCN2[C@H](C1)[C@H](c1ccc(-c3cccc(F)c3)cc1)[C@@H]2CO | -33 | 103* | -1 | . | 103* | 106* | -12 | 57*
Cc1noc(C)c1S(=O)(=O)Nc1ccc2c(c1)C(=O)N([C@H](C)CO)C[C@H](C)[C@@H](CN(C)Cc1ccc(C(F)(F)F)cc1)OCCCC[C@@H](C)O2 | 11 | 96* | 0 | . | 106* | 24 | 13 | 4
O=C(Nc1cc(Cl)cc(Cl)c1)N[C@H]1CC[C@H](CCNS(=O)(=O)c2cccc(F)c2)O[C@H]1CO | 5 | 176* | 0 | 0 | 104* | 48 | 33 | 57*
C[C@@H]1CN([C@@H](C)CO)S(=O)(=O)c2ccc(C#CC3CC3)cc2O[C@@H]1CN(C)C(=O)C1CCCCC1 | -16 | 100* | -1 | . | 105* | 88 | 14 | 20
C/C=C/c1ccc([C@@H]2[C@@H](CO)N(C(C)=O)[C@@H]2CNC(=O)CC2CC2)cc1 | -11 | ? | -1 | . | 73 | 13 | 11 | 24
C[C@@H]1CCCCO[C@@H](CN(C)Cc2ccccc2)[C@@H](C)CN([C@H](C)CO)C(=O)c2cc(NC(=O)Nc3ccc4c(c3)OCO4)ccc2O1 | 36 | 43 | -1 | 0 | . | . | . | .
CCc1c(C)sc(NC(=S)NCc2cc(C)n(C)n2)c1C(=O)OC | . | . | . | -2 | . | . | . | .

High-throughput results deposited in PubChem by Broad Institute.
